Values after ≈ are worked out from the molar mass of the structure shown. Active and inactive are the calls of the source. The rule behind the calls is not given here.
Tests used:
Enterococcus faecalis = test: Antibiotic activity against cytolysin-positive Enterococcus faecalis MMH594 infected in intestine of Caenorhabditis elegans glp-4(bn2ts);sek-1(km4) mutant infection model assessed as nematode survival at 50 to 100 ug/mL after 168 hrs by liquid infection assay; format: functional, organism-based
Method in brief: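 C. elegans glp-4(bn2ts);sek-1(km4) synchronized L4 to young adult worms, fed E. coli OP50, infected on E. faecalis MMH594 lawn, then moved to liquid medium (19% BHI, 80% M9, 80 μg mL-1 kanamycin, 1% DMSO) with compound at 100 and 50 μg mL-1 final. Survival scored at 3, 48, 120, 168 h. Ampicillin positive control.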

Globisporangium ultimum = test: Antimicrobial activity against Pythium ultimum mycelia assessed as growth inhibition; format: functional
Pyricularia grisea = test: Antimicrobial activity against Magnaporthe grisea mycelia assessed as growth inhibition; format: functional

| SMILES | Activity (Enterococcus faecalis) | MIC (Globisporangium ultimum) [µg/mL] | MIC (Pyricularia grisea) [µg/mL] |
| --- | --- | --- | --- |
| CC[C@H](C)/C=C/C1=CC2=C(Cl)C(=O)[C@@]3(C)OC(=O)C(C(=O)[C@H](C)[C@@H](C)O)=C3C2=CO1 | inactive | – | – |
| CC(O)C(C)C1(O)O[C@]2(C)C(=O)C(Cl)=C3C=C(/C=C/[C@@H](C)[C@@H](C)O)OC=C3[C@@H]2[C@@H]1C(=O)O (stereo partly specified) | inactive | – | – |
| CC[C@H](C)/C=C/C1=CC2=CC(=O)[C@@]3(C)OC(=O)C(C(=O)[C@@H](C)[C@@H](C)O)=C3C2=CO1 | inactive | – | – |
| CC[C@H](C)/C=C/C1=CC2=C(Cl)C(=O)[C@@]3(C)OC(=O)C(C(=O)[C@@H](C)[C@@H](C)O)=C3C2=CO1 [CHAETOVIRIDIN A] | inactive | 33.3 (≈ 76.9 µM) | 1.23 (≈ 2.84 µM) |
| C/C=C(\C)C(=O)[C@@H]1C(=O)O[C@]2(C)C(=O)C(Cl)=C3C=C(/C=C/[C@@H](C)CC)OC=C3[C@H]12 | inactive | – | – |
| CC[C@H](C)/C=C/C1=CC2=C(Cl)C(=O)[C@@]3(C)OC(=O)C(C(=O)[C@H](C)CC)=C3C2=CO1 | inactive | – | – |
| C[C@H](O)[C@H](C)C(=O)[C@@H]1C(=O)O[C@]2(C)C(=O)C(Cl)=C3C=C(/C=C/[C@@H](C)[C@@H](C)O)OC=C3[C@H]12 | inactive | – | – |
| CC[C@H](C)/C=C/C1=CC2=C(Cl)C(=O)[C@@]3(C)OC(O)(C(C)C(C)O)[C@@H](C(=O)O)[C@H]3C2=CO1 (stereo partly specified) [CHAETOVIRIDIN B] | inactive | 33.3 (≈ 73.5 µM) | 1.23 (≈ 2.72 µM) |
| CC[C@H](C)/C=C/C1=CC2=C(Cl)C(=O)[C@@]3(C)OC(=O)C4=C(C(C)C(C)O)OC(O1)C2(O)C43O (stereo partly specified) | inactive | – | – |
| CC[C@H](C)/C=C/C1=CC2=C(Cl)C(=O)[C@@]3(C)OC(=O)[C@@H](C(=O)[C@@H](C)[C@H](C)O)[C@H]3C2=CO1 | inactive | – | – |
| CC[C@H](C)/C=C/C1=CC2=C(Cl)C(=O)[C@@]3(C)OC(=O)C(C(=O)[C@@H](C)[C@H](C)O)=C3C2=CO1 | inactive | – | – |
| C/C=C(\C)C(=O)C1=C2C3=COC(/C=C/[C@@H](C)CC)=CC3=C(Cl)C(=O)[C@@]2(C)OC1=O | inactive | – | – |

— ChEMBL document CHEMBL1799936, “Azaphilones from the endophyte Chaetomium globosum” (2011)
